Compounds with a hit are over-represented: about 4.5% of the library has one in this group of screens.
TAAR1 agonist – human TAAR1 agonists, primary screen, Fluo-8 calcium fluorescence, CHO RD-HGA16 cells | activation, % at 3 µM | AID 624467, 2012 | actives 0.99% (n = 360,000) | Trace amine-associated receptor 1 (Homo sapiens), Q96RJ0 | vehicle wells 0%, saturating PEA agonist 100%;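 active means activation above the mean activation of all test compounds in the run plus 3 SD, cut at about 38% in these data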
Target sequence (Q96RJ0 whole entry, looked up): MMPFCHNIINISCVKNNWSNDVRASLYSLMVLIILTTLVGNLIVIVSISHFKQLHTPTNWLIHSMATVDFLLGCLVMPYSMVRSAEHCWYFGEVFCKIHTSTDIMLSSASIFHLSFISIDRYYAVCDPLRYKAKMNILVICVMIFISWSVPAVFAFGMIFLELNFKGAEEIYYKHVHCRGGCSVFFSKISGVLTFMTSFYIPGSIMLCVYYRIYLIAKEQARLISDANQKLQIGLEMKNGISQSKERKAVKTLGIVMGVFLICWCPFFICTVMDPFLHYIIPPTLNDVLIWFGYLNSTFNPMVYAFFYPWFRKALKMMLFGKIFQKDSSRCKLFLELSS
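System: CHO-derived RD-HGA16 cells with stable Gα16 and human TAAR1 / Times: 17-24 h plating, Fluo-8 75 min 37 °C, 30 min RT / Technique: calcium-sensitive Fluo-8 signal, excitation 470-495, emission 515-575 nm / Measure: % activation relative to PEA EC100 response / Benchmarks: DMSO and PEA EC100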
CHO parental Ca – ATP-evoked calcium signal inhibitors, parental CHO, primary screen, counter-screen for OX1R antagonist project, cell-based, fluorescence, Fluo-8 calcium dye; parental CHO-K1, ATP-induced calcium, Fluo-8 fluorescence; inhibition, % at 5.6 µM; actives 0.63% (n = 330,000);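 active means inhibition above that plate's mean sample inhibition plus 3 SD, cut at about 26% in these data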;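 further: 0% = ATP-challenged DMSO wells and 100% = DMSO wells without ATP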
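Assay system: parental CHO cells; Read-out basis: percent inhibition of ATP-evoked calcium rise, normalized to controls; Benchmarks: ATP and no-ATP DMSO wells; Compound dosing: single nominal dose of 5.6 µM per compound; Signal: Fluo-8 calcium dye fluorescence; Also added: ATP as calcium-mobilizing challenge; Repeats: singlicate.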
GPR7 antag – GPR7 receptor antagonists, primary screen, cell-based, fluorescence, single concentration. GPR7-expressing cells, fluorescence antagonist assay. inhibition, % at 4.4 µM. actives 1.1% (n = 290,000). AID 1861, 2009; in the data active means inhibition above about 16%, passing the limit was not always enough;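 further: cells stimulated with the agonist NPW; 0% = agonist with vehicle and 100% = vehicle without agonist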
Target sequence (P48145 whole entry, looked up): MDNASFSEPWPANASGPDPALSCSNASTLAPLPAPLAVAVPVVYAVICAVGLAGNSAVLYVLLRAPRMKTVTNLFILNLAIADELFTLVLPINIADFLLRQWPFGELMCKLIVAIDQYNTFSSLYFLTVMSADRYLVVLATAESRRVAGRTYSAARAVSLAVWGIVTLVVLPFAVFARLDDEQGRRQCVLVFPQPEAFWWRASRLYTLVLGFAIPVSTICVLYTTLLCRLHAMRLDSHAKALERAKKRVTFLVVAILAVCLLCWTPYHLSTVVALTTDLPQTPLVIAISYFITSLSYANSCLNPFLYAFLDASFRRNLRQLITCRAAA
OX1R antag-1 – OX1R (HCRTR1) antagonists, primary screen, fluorescence, CHO/OX1R cells, Fluo-8 calcium, orexin A | inhibition, % at 5 µM | Orexin/Hypocretin receptor type 1 (Homo sapiens), O43613 | AID 434989, 2010 | Fluo-8 calcium fluorescence | actives 0.43% (n = 330,000);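 active means inhibition above its plate's threshold, mean inhibition of all tested compounds on the plate plus 3 SD, cut at about 37% in these data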;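 further: 0% = orexin A challenge wells and 100% = SB-334867-A antagonist wells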
OX1R antag-2 – antagonists of human orexin 1 receptor (OX1R). inhibition, % at 6.6 µM. Orexin/Hypocretin receptor type 1 (Homo sapiens), O43613. OX1R-expressing cells, FRET antagonist read-out. actives 1.8% (n = 330,000); in the data active means inhibition mostly above about 38%, no sharp cut-off; inactive means mostly below about 40%;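 further: 0% = agonist challenge alone and 100% = reference antagonist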
TAAR1 antag – human TAAR1 antagonists, primary screen, Fluo-8 calcium fluorescence, CHO RD-HGA16 cells; antagonist; actives 1.5% (n = 360,000); inhibition, % at 3 µM;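 active means inhibition above a per-plate cutoff, the mean inhibition of test compounds on that plate plus 3 SD, cut at about 49% in these data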;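 further: 0% = DMSO plus EC80 beta-PEA response and 100% = DMSO alone without agonist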
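Test system: RD-HGA16 CHO cells with stable hTAAR1 and Gα16 / Probe or stimulus: EC80 β-phenethylamine stimulus / Times: seeding 17-24 h prior, 75-min 37 °C, 30-min RT dye loading / Detection: Fluo-8 calcium-sensitive fluorescence / Read-out basis: % inhibition scaled between DMSO and EC80 PEA controls / Repeats: singlicate, one well per test compound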
nonsel antag count – nonselective antagonists in TAAR1 counter-screen cells, counter-screen for hTAAR1 antagonist project, cell-based, fluorescence, calcium | shares compounds with TAAR1 antag | counterscreen cell line, antagonist mode | inhibition, % at 3 µM | actives 77% (n = 2,400); in the data active means inhibition above about 22%;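 further: CHO-Ga16 host cells stimulated with ATP at an EC80 level; 0% = agonist EC80 plus vehicle and 100% = vehicle without agonist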
TAAR1 ant conf – human TAAR1 antagonists, retest of hits, confirmation, cell-based, fluorescence; inhibition, % at 3 µM; actives 40% (n = 2,400); shares compounds with TAAR1 antag; TAAR1-expressing cells, fluorescence antagonist read-out; AID 651785, 2012; in the data active means inhibition above about 49%;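 further: CHO-Ga16 host cells challenged with agonist PEA near its EC80; 0% = agonist at EC80 plus vehicle and 100% = vehicle with no agonist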
Ga16 nonsel ag – calcium activation in Ga16-expressing cells, counter-screen for TAAR1 antagonist project, cell-based, fluorescence; shares compounds with TAAR1 antag; agonist counterscreen; activation, % at 3 µM; actives 18% (n = 2,400); AID 651953, 2012; in the data active means activation above about 12%;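 further: 0% = vehicle wells and 100% = saturating stimulus response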
TAAR1 ag count – TAAR1 activation by candidate antagonists – cell-based, fluorescence, counter-screen for TAAR1 antagonist project. AID 651955, 2012. activation, % at 3 µM. hTAAR1 cell line, agonist mode. shares compounds with TAAR1 antag. actives 2% (n = 2,400); in the data active means activation above about 37%;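 further: CHO cells stably expressing TAAR1 with calcium dye readout; 0% = DMSO vehicle and 100% = full agonist response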
* = called active by the depositor; · = no result shown.

SMILES	TAAR1 agonist	CHO parental Ca	GPR7 antag	OX1R antag-1	OX1R antag-2	TAAR1 antag	nonsel antag count	TAAR1 ant conf	Ga16 nonsel ag	TAAR1 ag count
CCOC(=O)[C@]12CCCC=C1N(Cc1cccc3ccccc13)C(=O)[C@H](CC(=O)NCCCN1CCCC1=O)C2	1	·	·	·	·	3	·	·	·	·
Cn1nc(C(C)(C)C)cc1C(=O)NCC1CCN(C(=O)C(=O)c2cc3ccccc3o2)CC1	7	·	·	·	·	38	·	·	·	·
Cc1ccc(NC(=O)N2CCc3ccccc3C2)cc1C	31	·	0	·	·	16	·	·	·	·
CC(=O)c1ccc(NC(=O)/C(=C\c2ccc(F)cc2)NC(=O)c2ccco2)cc1	-2	-14	-1	-19	13	0	·	·	·	·
CN(CC(=O)Nc1ccccc1Cl)C(=O)COC(=O)c1cc([N+](=O)[O-])ccc1N1CCOCC1	-1	-21	·	-18	43	2	·	·	·	·
O=C(COC(=O)c1cc([N+](=O)[O-])ccc1Cl)NCCc1ccccc1	14	-6	·	-18	17	3	·	·	·	·
CCN(CC)C(=O)[C@H]1C[C@@H]2[C@H](C[C@@H](c3ccccc3)[C@H]1C)N(c1ccc(F)cc1)C(=O)N2CCCOc1ccccc1	4	·	·	·	·	69*	30*	58*	5	5
O=C(c1cc(-c2ccncc2)nc2ccccc12)N1CCN(Cc2ccccc2)CC1	19	-25	·	2	19	57*	19	40	12*	14
CC1(c2nnnn2-c2ccc3c(c2)OCCO3)CCC(=O)N1CC1CCCCC1 (stereo not drawn)	4	·	·	·	·	-16	·	·	·	·
COc1ccc(-c2nc3c(C)cc(Br)cn3c2Cc2ccccc2C(F)(F)F)cc1OC	1	·	·	·	·	-27	·	·	·	·
CC(C)c1ccc(NC(=O)N(CCc2nc3ccccc3[nH]2)C2CCCC2)cc1	4	-18	7	-33	17	54*	30*	38	5	6
Cc1noc(C)c1-c1ccc(C(=O)Nc2cccc(C(F)(F)F)c2)c2occc12	-1	·	·	·	·	53*	21	40	3	3
CCC(=O)N1CCN(c2ccc(-n3c(=O)ccc4cnc5ccc(-c6cnc7ccccc7c6)cc5c43)cc2C(F)(F)F)CC1	7	·	·	·	·	50*	21	34	7	7
CCNC(=O)CC1C(=O)N(c2ccc(F)cc2)C(=O)N1CCc1ccc(OC)cc1 (stereo not drawn)	3	-17	-12	-12	1	8	·	·	·	·
O=C(Cn1nnc(-c2ccccc2F)n1)Nc1ccc2c(c1)OCO2	5	-10	-3	-6	12	-6	·	·	·	·
Cn1nc(-c2ccc(NCCO)c([N+](=O)[O-])c2)c2ccccc2c1=O	-2	-15	-10	-10	87	8	·	·	·	·
Cc1cc(/C=N/NC(N)=S)c(C)n1-c1ccc(Cl)cc1	5	-1	-1	-1	8	84*	3	83*	16*	18
CC1(C)CC(=O)c2c(nc(SCC(=O)Nc3nsc(-c4ccccc4)n3)c(C#N)c2-c2ccccc2)C1	3	4	-9	-31	2	19	·	·	·	·
O=C(Nc1ccc2nc(SCc3ccc(Cl)cc3)sc2c1)c1ccccc1C(=O)N1CCOCC1	20	-15	2	9	25	76*	34*	54*	11	12
CC(C)c1c(C(=O)N/N=C/c2c[nH]c3ccccc23)nnn1-c1nonc1N	33	25	24	25	3	75*	40*	62*	18*	18
O=C(NCc1ccc(F)cc1)c1ccc2c(c1)S(=O)(=O)c1ccccc1C2=O	19	-22	·	-32	26	52*	25*	40	7	13
O=C(NNC(=S)NC(=O)c1ccccc1[N+](=O)[O-])c1ccc(Cl)cc1Cl	6	1	-3	-4	20	-11	·	·	·	·
CCc1cccc(NC(=O)CSCc2cc(=O)[nH][nH]2)c1	-3	2	2	-12	12	105*	12	6	1	0
C[C@@H]1CN([C@@H](C)CO)C(=O)CCCn2nncc2CO[C@@H]1CN(C)C(=O)c1ccncc1	1	·	·	·	·	3	·	·	·	·
Cc1n[nH]c(C)c1S(=O)(=O)N(CC(=O)NC1CCCC1)c1ccc(C(C)C)cc1	9	-4	8	-17	9	61*	22*	38	8	11
SMILES	TAAR1 agonist	CHO parental Ca	GPR7 antag	OX1R antag-1	OX1R antag-2	TAAR1 antag	nonsel antag count	TAAR1 ant conf	Ga16 nonsel ag	TAAR1 ag count
O=C(NC1CCCCC1)c1cccnc1C(=O)O	5	2	-2	-12	16	-3	·	·	·	·
CCC(=O)c1ccc(OCC(=O)OCC(=O)Nc2ccc(C)c(S(=O)(=O)N3CCCCC3)c2)cc1	28	0	·	25	5	67*	56*	57*	17*	15
CC1(C)CC[C@]2(C(=O)n3ccnc3)CC[C@]3(C)[C@H](C(=O)C=C4[C@@]5(C)C=C(C#N)C(=O)C(C)(C)[C@@H]5CC[C@]43C)[C@@H]2C1	13	·	·	·	·	25	·	·	·	·
CCc1nc2c(OCC(N)=O)cccn2c1N(C)C(=O)c1cccs1	-1	·	·	·	·	-2	·	·	·	·
Cc1ccc(CSCCNC(=O)/C=C/c2ccccc2Cl)cc1	10	-25	3	-22	11	52*	25*	27	3	6
Cc1ccc(NC(=S)NCC(C)CSc2ccc(Cl)cc2)cc1 (stereo not drawn)	1	8	-12	-8	24	0	·	·	·	·
COc1ccc(C(=O)/C=C/c2ccc(OCc3ccccc3)cc2)cc1CSCC(=O)O	13	·	-22	·	·	62*	38*	54*	10	10
O=C1c2ccccc2S(=O)(=O)c2cc(C(=O)N3CCN(c4ccccc4)CC3)ccc21	10	-9	·	-4	32	15	·	·	·	·
